Experimental data as given in PMC8892239 (EFSA Journal, 2022).
Converted amounts (≈) assume the structure as drawn. Read-outs that look alike come from different tables or passages of the source.

Legend:
[1] = test system: Pisum sativum (pea); experiment: Seedling emergence and seedling growth test, OECD 208; type: in vivo; details: 21 days
Method in brief: (§1)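 Soil was spiked with the test compound; measured concentrations were checked against nominal. From 50% emergence in controls, emergence, survival and visible phytotoxicity were recorded weekly for 21 days. At the end, emergence, survival, shoot fresh weight and visible damage were recorded. Effect concentrations were derived from dose–response curves.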

[2] = test system: Caenorhabditis elegans; experiment: Sediment toxicity test, ISO 10872, 96 h; type: in vivo
Method in brief: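 GLP sediment test with Caenorhabditis elegans per ISO 10872. Sediment levels were 25.6, 64, 160, 400 and 1,000 mg/kg sediment DW, with four replicates per control and per concentration. Fertility, reproduction and growth were read 96 h after the nematodes were added.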

[3] = test system: weaned piglets; experiment: Tolerance study in weaned piglets; type: in vivo
Method in brief: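 128 piglets (Pietrain × crossbred, both sexes) entered the study at 28 days old and 8.1 kg. They were housed four per pen (two males, two females) in 32 pens and acclimatised for 6 days. Four mash diets were fed: 0, 50, 150 or 300 mg/kg feed, with eight replicate pens per diet.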

[4] = test system: Atlantic salmon; experiment: Tolerance study in Atlantic salmon; type: in vivo, Salmo salar L.
[5] = test system: Skeletonema pseudocostatum; experiment: Marine algal growth inhibition test, ISO 10253:2016; type: in vivo; details: read-out: ErC50
Method in brief: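 Test concentrations were measured analytically at 0 and 72 h. Endpoints were expressed on the geometric mean of the measured concentrations. An EC50 was also predicted from the initially measured concentrations.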

[6] = test system: Avena sativa (oat); experiment: Seedling emergence and seedling growth test, OECD 208; type: in vivo
Method in brief: as §1

[7] = ref EFSA, 2010, cited from earlier work
[8] = cited from earlier work; for Water solubility: ref EFSA, 2010
[9] = test system: terrestrial plants; experiment: Seedling emergence and seedling growth test, OECD 208, three plant species; type: in vivo, Avena sativa, Brassica napus, Pisum sativum
Method in brief: as §1

[10] = test system: male BALB/c mice; experiment: Subchronic; type: in vivo, mouse; details: EQ 5,000 mg/kg feed, after 10 days, mice refused their feed
Method in brief: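 Groups of 10 BALB/c mice were fed the dimer for 90 days. Nominal levels were 0, 0.1, 1, 100, 1,000, 3,000 and 5,000 mg/kg feed, equal to 0, 0.015, 0.081, 10, 99, 286 and 518 mg/kg bw per day. A parent-compound group started at 5,000 mg/kg feed, was reduced to 1,000 mg/kg feed and was later excluded. BMD modelling used a 10% (or 20%) benchmark response.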

[11] = Metabolism of 14C-EQ in liver microsomes; type: in vitro ADME, rat, laying hen and goat; details: 10 and 100 µM, 37°C, 2 h
Method in brief: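 Liver microsomes were used. Hen (Isa-Warren) and goat (Deutsche Edelziege/Burenziege) microsomes were prepared in-house; rat microsomes were commercial. Incubation was with ring-¹⁴C(U)-labelled test compound at 10 and 100 µM, 37°C, 2 h.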

[12] = at 25°C; ref EFSA, 2010; cited from earlier work
[13] = test system: cattle for fattening; experiment: Tolerance study in cattle for fattening; type: in vivo, male Holstein calves
[14] = Residues of EQ and metabolites/TPs in cattle tissues; type: in vivo; details: for concentration at 42 days: Holstein, bovine, oral, 50 mg EQ/kg complete feed; for residue in muscle, highest value: LOQs as above
[15] = Oxygen bomb method, feed for sows
[16] = test system: Pacific oyster Crassostrea gigas; experiment: 24-h embryo-larval developmental test; type: in vivo; details: initially measured concentrations
[17] = test system: Eisenia andrei; experiment: Earthworm reproduction test, OECD 222; type: in vivo; details: 56 days, nominal
Method in brief: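 GLP 56-day Eisenia andrei test per OECD 222. Eight nominal soil levels were used: 16, 29, 53, 95, 171, 309, 556 and 1,000 mg/kg soil DW. A solvent control was included. Four replicates per treatment, eight for the solvent control, 10 worms per replicate. Reproduction, mortality and growth were scored.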

[18] = Oxygen bomb method, feed for chickens for fattening; details: for induction period: basal feed 7 h
[19] = Residues of EQ and metabolites/TPs in laying hen tissues and eggs; type: in vivo, laying hens; details: liquid egg, control (0 mg EQ/kg feed); LOQ 2 µg/kg whole egg
Method in brief: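 Liver, kidney, muscle and skin/fat were taken from eight hens per group after 56 days of feeding. Twelve eggs per treatment were collected: four per day on three consecutive days at the end of the study. EQ, EQDM, EQI, DHEQ, DEQ and metabolites A–C were measured. LOQs: EQ 0.5 (muscle) to 2 (other tissues) µg/kg; EQDM 0.5–1 µg/kg; EQI 1.5 µg/kg; DHEQ 0.5 µg/kg; whole egg 2 µg/kg per analyte.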

[20] = at 22°C; ref EFSA, 2010; cited from earlier work
[21] = 5,000 mg/kg feed (EQ4), 90 days
[22] = 10,000 mg/kg feed (EQ5), 90 days

## CCOc1ccc2c(c1)C(C)=CC(C)(C)N2 [EQ, 6‐ethoxy‐1,2‐dihydro‐2,2,4‐trimethylquinoline]
[1]
  EC50, shoot fresh weight: 181.3 mg/kg
[2]
  EC10 for fertility and growth: > 1,000 mg/kg sediment DW
  EC10 for reproduction: 727 mg/kg sediment DW
  NOEC for fertility, reproduction and growth: 400 mg/kg sediment DW
[3]; 50, 150 or 300 mg/kg feed, 42 days
  zootechnical parameters: not different from those of the control group
[3]; maximum use level 50 mg ethoxyquin/kg feed
  margin of safety: at least six
[4]; 5,000 mg/kg feed (EQ4)
  condition factor: 1.3 g/mL
  daily feed intake: 2.9 g/fish per day
  specific growth rate: 0.8 % bw per day
  total feed intake: 255 g/fish
[4]; [21]
  bw gain: 276 g
  final bw: 537 g
[4]; 10,000 mg/kg feed (EQ5)
  condition factor: 1.1 g/mL
  daily feed intake: 1.1 g/fish per day
  final salmon length: 29 cm
  specific growth rate: 0.1 % bw per day
  total feed intake: 100 g/fish
[4]; [22]
  bw gain: 38 g
  final bw: 301 g
[4]; up to 10,000 mg/kg feed, 90 days
  mortality: No fish died
[5]
  EC50: 3.3 µg/mL (≈ 15.2 µM)
[6]; 21 days
  EC50, shoot fresh weight: 242.2 mg/kg
[6]; up to 1,000 mg test item/kg soil DW
  effects on seedling emergence and survival of emerged seedlings: No adverse effects
[7]; pH 5
  Octanol/water partition coefficient (log Kow 25°C): 3.18
[7]; pH 7
  Octanol/water partition coefficient (log Kow 25°C): 3.39
[7]; pH 9
  Octanol/water partition coefficient (log Kow 25°C): 3.19
[8]; pH 5, 20°C
  Water solubility: 101 µg/mL
[8]; pH 7, 20°C
  Water solubility: 60 µg/mL
[8]; pH 7
  Solubility at pH 7 (input for PEC): 60 mg/L
[8]; pH 9, 20°C
  Water solubility: 70 µg/mL
[9]; all species tested
  concentration with statistically significant effects on shoot fresh weight: 111 mg test item/kg soil DW
[9]; lowest calculated, 21 days
  EC10: 55.8 mg test item/kg soil DW
[9]; shoot fresh weight, 21 days
  lowest calculated EC50: 155 mg test item/kg soil DW
[10]
  loss of initial body weight: 11%
[11]
  extent of metabolism: metabolised extensively
[11]; irrespective of origin
  number of metabolites identified: 18
[12]
  Vapour pressure: 3.46 × 10^–2 at 25 °C Pa
[13]; 50 mg ethoxyquin/kg feed
  margin of safety: 10
[13]; 1× (50 mg/kg feed), 42 days
  gamma-glutamyl transpeptidase: 22.4 µ/L
  platelet count: 452000 µL⁻¹
[13]; 3× (150 mg/kg feed), 42 days
  platelet count: 394000 µL⁻¹
[13]; 10× (500 mg/kg feed), 42 days, p = 0.01 to the control
  platelet count: 264000 µL⁻¹
[14]; kidney, residue in kidney, highest value, cattle, 50 mg EQ/kg complete feed for 42 days, LOQs 1.5–2 µg EQ, EQDM, metabolite A/kg, 0.5–1 µg EQI, DHEQ/kg
  concentration at 42 days: 19.9 ng/g
[14]; liver
  concentration at 42 days: 34 ng/g
[14]; cattle, 50 mg EQ/kg complete feed for 42 days
  residue in muscle, highest value: ˂ LOQ
[14]; cattle, control (0 mg EQ/kg feed), 42 days
  residue in muscle, highest value: ˂ LOQ
[15]; 25 mg ethoxyquin/kg feed (EQ25)
  protection factor: 1.50
[15]; 50 mg ethoxyquin/kg feed (EQ50)
  protection factor: 1.78
[16]
  24-h NOEC (development): 2.9 mg/L
[17]
  LC50 (mortality): 693 mg test item/kg soil DW
  NOEC for biomass: ≥ 556 mg test item/kg soil DW
  NOEC for mortality: 556 mg test item/kg soil DW
  NOEC for reproduction: 171 mg test item/kg soil DW
[18]; 25 mg ethoxyquin/kg feed
  induction period: 7.6 h
[18]; 50 mg ethoxyquin/kg feed
  protection factor: 1.46
  induction period: 9.9 h
[19]
  residue in eggs: ˂ LOQ^( ^d ^)
[20]
  Dissociation constant: 4.56 at 22 °C
